Four compounds from ChEMBL document CHEMBL1137737, “Synthesis, antimicrobial and cytotoxic activities of 1,3,4-oxadiazoles, 1,3,4-thiadiazoles and 1,2,4-triazoles” (Eur J Med Chem, 2009) can be followed below.

What all share (format): functional
Assay [1] deals with Bacillus subtilis. In words: Antibacterial activity against Bacillus subtilis NCIM 2063 at 100 ug/disk after 24 hrs by agar disc-diffusion method. Conditions: NCIM 2063, 24 h, read-out: DIZ. The procedure, abridged: (§1)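 Sterile 6 mm filter-paper discs are soaked in compound solution in DMSO and placed on nutrient agar plates already inoculated with each organism. Plates are incubated at 37 °C. The diameter of the growth-inhibition zone is read after 24 h for bacteria and after 48 h for fungi.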

Assay [2] deals with Aspergillus niger. Put plainly: Antifungal activity against Aspergillus niger NCIM 596 at 100 ug/disk after 48 hrs by agar disc-diffusion method. The settings on record: NCIM 596, 48 h, read-out: DIZ. The essentials: as §1
Assay [3] has as its system Klebsiella pneumoniae. In words: Antibacterial activity against Klebsiella pneumoniae NCIM 2957 at 100 ug/disk after 24 hrs by agar disc-diffusion method. The settings on record: NCIM 2957, 24 h, read-out: DIZ. The procedure, abridged:
as §1

Assay [4] relates to Staphylococcus aureus. Put plainly: Antibacterial activity against Staphylococcus aureus NCIM 5021 after 24 hrs by microdilution susceptibility method. The settings on record: NCIM 5021, 24 h. The procedure, abridged:
(§2)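 This is a microdilution susceptibility test. Organism suspensions are inoculated into wells holding the dilution series, then incubated at 36 °C for 24 h (bacteria) or 48 h (fungi). MIC is the lowest concentration giving no turbidity, i.e. complete inhibition of visible growth.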

The test system of assay [5] is Bacillus subtilis. Put plainly: Antibacterial activity against Bacillus subtilis NCIM 2063 after 24 hrs by microdilution susceptibility method. Conditions: NCIM 2063, 24 h. The essentials:
as §2

In assay [6] the test system is Klebsiella pneumoniae. Put plainly: Antibacterial activity against Klebsiella pneumoniae NCIM 2957 after 24 hrs by microdilution susceptibility method. Conditions: NCIM 2957, 24 h. The essentials: as §2
In assay [7] the test system is Fusarium solani. In words: Antifungal activity against Fusarium solani NCIM 1330 after 48 hrs by microdilution susceptibility method. The settings on record: NCIM 1330, 48 h. The procedure, abridged: as §2
Assay [8] has as its system Proteus vulgaris. Put plainly: Antibacterial activity against Proteus vulgaris NCIM 2027 after 24 hrs by microdilution susceptibility method. Conditions: NCIM 2027, 24 h. The essentials:
as §2

Assay [9] relates to Fusarium solani. Put plainly: Antifungal activity against Fusarium solani NCIM 1330 at 200 ug/disk after 48 hrs by agar disc-diffusion method. The settings on record: NCIM 1330, 48 h, read-out: DIZ. The procedure, abridged: as §1
Assay [10] concerns Staphylococcus aureus. In words: Antibacterial activity against Staphylococcus aureus NCIM 5021 at 100 ug/disk after 24 hrs by agar disc-diffusion method. The settings on record: NCIM 5021, 24 h, read-out: DIZ. The procedure, abridged:
as §1

The subject of assay [11] is Bacillus subtilis. In words: Antibacterial activity against Bacillus subtilis NCIM 2063 at 200 ug/disk after 24 hrs by agar disc-diffusion method. Conditions: NCIM 2063, 24 h, read-out: DIZ. The essentials:
as §1

For assay [12], the system named is Aspergillus niger. Put plainly: Antifungal activity against Aspergillus niger NCIM 596 at 200 ug/disk after 48 hrs by agar disc-diffusion method. The settings on record: NCIM 596, 48 h, read-out: DIZ. The essentials:
as §1

Assay [13] relates to Klebsiella pneumoniae. Put plainly: Antibacterial activity against Klebsiella pneumoniae NCIM 2957 at 200 ug/disk after 24 hrs by agar disc-diffusion method. Conditions: NCIM 2957, 24 h, read-out: DIZ. The essentials: as §1
The test system of assay [14] is Proteus vulgaris. Put plainly: Antibacterial activity against Proteus vulgaris NCIM 2027 at 200 ug/disk after 24 hrs by agar disc-diffusion method. Conditions: NCIM 2027, 24 h, read-out: DIZ. The essentials:
as §1

Assay [15] deals with Fusarium solani. In words: Antifungal activity against Fusarium solani NCIM 1330 at 100 ug/disk after 48 hrs by agar disc-diffusion method. Conditions: NCIM 1330, 48 h, read-out: DIZ. The procedure, abridged: as §1
Assay [16] has as its system Proteus vulgaris. In words: Antibacterial activity against Proteus vulgaris NCIM 2027 at 100 ug/disk after 24 hrs by agar disc-diffusion method. Conditions: NCIM 2027, 24 h, read-out: DIZ. The essentials:
as §1

Assay [17] has as its system Curvularia lunata. In words: Antifungal activity against Curvularia lunata NCIM 716 at 100 ug/disk after 48 hrs by agar disc-diffusion method. Conditions: NCIM 716, 48 h, read-out: DIZ. The essentials:
as §1

Assay [18] relates to Curvularia lunata. In words: Antifungal activity against Curvularia lunata NCIM 716 at 200 ug/disk after 48 hrs by agar disc-diffusion method. Conditions: NCIM 716, 48 h, read-out: DIZ. The essentials:
as §1

The test system of assay [19] is Aspergillus niger. Put plainly: Antifungal activity against Aspergillus niger NCIM 596 after 48 hrs by microdilution susceptibility method. Conditions: NCIM 596, 48 h. The essentials:
as §2

For assay [20], the system named is Curvularia lunata. Put plainly: Antifungal activity against Curvularia lunata NCIM 716 after 48 hrs by microdilution susceptibility method. Conditions: NCIM 716, 48 h. The essentials: as §2
Assay [21] deals with Staphylococcus aureus. In words: Antibacterial activity against Staphylococcus aureus NCIM 5021 at 200 ug/disk after 24 hrs by agar disc-diffusion method. The settings on record: NCIM 5021, 24 h, read-out: DIZ. The procedure, abridged: as §1

Converted amounts (≈) assume the structure as drawn.

In the case of `O=S(=O)(Cc1nnc(-c2ccccc2Cl)s1)c1ccc(Cl)cc1`, the zone of inhibition at 100 µg/disc in assay [1] is 19 mm; in assay [2], 17 mm; in assay [3], 16 mm; in assay [10], 21 mm; in assay [15], 20 mm; in assay [16] it was 19 mm. In addition, the zone of inhibition at 100 µg/disc in assay [17] amounted to 19 mm. The minimum inhibitory concentration (MIC) in assay [4] was determined as 200 µg/mL (≈ 519 µM); in [5], 200 µg/mL (≈ 519 µM); in assay [6] it was 400 µg/mL (≈ 1040 µM); in assay [7], 200 µg/mL (≈ 519 µM); in assay [8], 400 µg/mL (≈ 1040 µM); in assay [19] it was 200 µg/mL (≈ 519 µM). The lowest concentration to inhibit growth in [20] (MIC) was 200 µg/mL (≈ 519 µM). Further, the zone of inhibition at 200 µg/disc came out at 24 mm in assay [9]; 23 mm in [11]; 21 mm in [12]; 19 mm in assay [13]; 21 mm in assay [14]; 22 mm in assay [18]. Besides, in assay [21], the zone of inhibition at 200 µg/disc is 23 mm.

Take `O=S(=O)(Cc1ccccc1)Cc1nnc(-c2ccccc2Cl)s1`: the zone of inhibition at 100 µg/disc turned out to be 25 mm in assay [1]; 16 mm in [2]; 19 mm in assay [3]; 26 mm in [10]; 20 mm in [15]; 18 mm in [16]. Further, the zone of inhibition at 100 µg/disc in assay [17] came out at 19 mm. The MIC in assay [4] was 100 µg/mL (≈ 274 µM); in assay [5], 200 µg/mL (≈ 548 µM); in assay [6], 200 µg/mL (≈ 548 µM); in [7] it was 200 µg/mL (≈ 548 µM); in [8] it was 200 µg/mL (≈ 548 µM); in [19], 200 µg/mL (≈ 548 µM). Further, the MIC in assay [20] was 200 µg/mL (≈ 548 µM). Further, the zone of inhibition at 200 µg/disc turned out to be 23 mm in [9]; 28 mm in assay [11]; 19 mm in assay [12]; 23 mm in assay [13]; 22 mm in assay [14]; 21 mm in [18]. For the same compound, the zone of inhibition at 200 µg/disc in assay [21] was 29 mm.

As for `Nn1c(CS(=O)(=O)Cc2ccc(Cl)cc2)nnc1-c1ccccc1`, the zone of inhibition at 100 µg/disc in assay [1] amounted to 28 mm; in assay [2] it was 18 mm; in [3], 27 mm; in [10], 27 mm; in [15], 24 mm; in [16], 26 mm. In assay [17], the zone of inhibition at 100 µg/disc worked out at 24 mm. For the same compound, the MIC in [4] was 100 µg/mL (≈ 276 µM); in assay [5], 100 µg/mL (≈ 276 µM); in assay [6] it was 200 µg/mL (≈ 551 µM); in assay [7], 100 µg/mL (≈ 276 µM); in [8] it was 200 µg/mL (≈ 551 µM); in assay [19], 200 µg/mL (≈ 551 µM). The MIC in assay [20] was 200 µg/mL (≈ 551 µM). The zone of inhibition at 200 µg/disc in assay [9] was found to be 26 mm; in [11], 33 mm; in [12], 20 mm; in assay [13], 29 mm; in assay [14], 29 mm; in assay [18], 27 mm. Further, in [21], the zone of inhibition at 200 µg/disc turned out to be 31 mm.

Consider `O=S(=O)(Cc1ccc(Cl)cc1)Cc1nnc(-c2ccccc2Cl)s1`, for which the zone of inhibition at 100 µg/disc in assay [1] came to 27 mm; in [2], 20 mm; in [3] it was 20 mm; in assay [10], 29 mm; in [15], 28 mm; in assay [16] it was 20 mm. In addition, the zone of inhibition at 100 µg/disc in assay [17] was found to be 25 mm. Further, the MIC in assay [4] is 50 µg/mL (≈ 125 µM); in assay [5], 100 µg/mL (≈ 250 µM); in assay [6] it was 100 µg/mL (≈ 250 µM); in assay [7], 100 µg/mL (≈ 250 µM); in [8] it was 200 µg/mL (≈ 501 µM); in [19], 100 µg/mL (≈ 250 µM). In [20], this compound gave a minimum inhibitory concentration (MIC) of 100 µg/mL (≈ 250 µM). Moreover, the zone of inhibition at 200 µg/disc in [9] worked out at 31 mm; in assay [11], 31 mm; in [12], 23 mm; in assay [13] it was 24 mm; in assay [14], 23 mm; in [18] it was 27 mm. The zone of inhibition at 200 µg/disc in assay [21] came out at 33 mm.
